In ChEMBL document CHEMBL1649171, “Metabolism of an alkyl polyamine analog by a polyamine oxidase from the microsporidian Encephalitozoon cuniculi” (Antimicrob Agents Chemother, 2009):
pKi: −log10 of the molar value. Where “and” joins values, the source holds several entries; their conditions need not be identical. Identical values can stand only once.

Assays:
Encephalitozoon cuniculi [1] = experiment: Activity of Encephalitozoon cuniculi polyamine oxidase assessed as hydrogen peroxide release by spectrophotometry
Procedure, shortened: (§1)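 Crude enzyme came from mature E. cuniculi spores collected from culture overlay. Spores were washed in PBS pH 6.8, given 1% SDS for 5 min, glass-bead disrupted to >80% breakage, and clarified at 2,200 × g. The 1 ml assay at 37°C held 0.1 M glycine pH 7.0, 10 U horseradish peroxidase, 5 mM ABTS and 22–220 μg protein. Substrate started the reaction. A420 was followed 15 or 30 min; initial linear rate minus no-substrate control.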

Encephalitozoon cuniculi [2] = experiment: Activity of Encephalitozoon cuniculi polyamine oxidase assessed as hydrogen peroxide release by spectrophotometry in presence of 1,15-bis{N-[O-phenyl)benzylamino}-4,12-diazapentadecane
Procedure, shortened: (§2)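 Crude spore extract (SDS-washed spores, glass-bead disrupted, clarified at 2,200 × g) in 0.1 M glycine, pH 7.0, with horseradish peroxidase and ABTS. Runs used N1-acetylspermine at 100–2,000 μM, alone or with the analog fixed at 5, 50 or 100 μM; the analog alone was run at 1–25 μM. Reactions were started with 67 μg extract, and A420 was read for 15 min. Kinetic constants came from Hanes-Woolf plots ([S]/V vs [S]).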

[3] = Inhibition of Encephalitozoon cuniculi polyamine oxidase assessed as hydrogen peroxide release using N'-acetylspermine substrate by spectrophotometry; procedure, shortened: as §2
Encephalitozoon cuniculi [4] = experiment: Activity of Encephalitozoon cuniculi polyamine oxidase assessed as hydrogen peroxide release per mg protein by spectrophotometry relative to 0.1 mM N'-acetylspermine; procedure, shortened: as §1
Encephalitozoon cuniculi [5] = experiment: Activity of Encephalitozoon cuniculi polyamine oxidase assessed as hydrogen peroxide release per mg protein by spectrophotometry relative to 1 mM N'-acetylspermine; procedure, shortened: as §1
Encephalitozoon cuniculi [6] = experiment: Activity of Encephalitozoon cuniculi polyamine oxidase assessed as hydrogen peroxide release per mg protein by spectrophotometry
Procedure, shortened: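 Enzyme was a clarified glass-bead homogenate of SDS-washed mature spores (>80% breakage). Reactions at 37°C held 0.1 M glycine, pH 7.0, 10 U HRP, 5 mM ABTS and 22–220 μg protein, and were started with substrate (1 mM N1-acetylspermine or another, e.g. 0.1 mM). Peroxide was followed as ABTS oxidation at 420 nm (ε 3.6 × 10⁴ M⁻¹ cm⁻¹) for 15 or 30 min. Values are the initial linear rate minus a no-substrate control.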

In the case of CC(=O)NCCCNCCCCNCCCN, the Km (Encephalitozoon cuniculi [1]) was 30 µM, the Vmax (Encephalitozoon cuniculi [1]) was 10 µM/min and the Km (Encephalitozoon cuniculi [2]) was 15 µM. For the same molecule, the Vmax (Encephalitozoon cuniculi [2]) was 17.5 µM/min.
Molecule c1ccc(-c2ccccc2CNCCCNCCCCCCCNCCCNCc2ccccc2-c2ccccc2)cc1 has a Km (Encephalitozoon cuniculi [1]) of 2 µM, a Vmax (Encephalitozoon cuniculi [1]) of 7.6 µM/min and a pKi [3] of 4.40. For the same molecule, the fold change (FC) (Encephalitozoon cuniculi [4]) was 0.8 and the fold change (FC) (Encephalitozoon cuniculi [5]) was 0.31.
For c1ccc(CNCCCNCCCCCCCNCCCNCc2ccccc2)cc1, the Activity (Encephalitozoon cuniculi [6]) was 1370 nmol/min and 690 nmol/min, the fold change (FC) (Encephalitozoon cuniculi [4]) was 0.98 and the fold change (FC) (Encephalitozoon cuniculi [5]) was 0.89.
